Screening results from PubChem BioAssay.
MC4R antagonist – antagonists of human melanocortin 4 receptor (MC4R); hit rate 0.48% among 360,000; MC4R-expressing cells, MTII-stimulated cAMP, LANCE TR-FRET; P32245; AID 540295; inhibition, % at 6.5 µM;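 active = inhibition above its plate's cutoff, the mean of tested wells on that plate plus 3 SD, cut at about 29% in these data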;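 also: 0% = Melanotan II alone and 100% = Melanotan II plus saturating MCL0020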
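Material: human MC4R-expressing U2OS cells. Probe or stimulus: Melanotan II challenge. Dosing: 6.5 µM single dose. Times: 30-min compound, 1-h challenge, 1-h detection, room temperature. Technique: TR-FRET with Eu-cAMP and labeled anti-cAMP, 671 nm. Replication: singlicate.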
HTR2A ag – activates the mouse 5-HT2A serotonin receptor. P35363. CHO-K1 mHTR2A beta-arrestin complementation, luminescence; percent of 30 µM serotonin response. activation, % at 7.6 µM. hit rate 0.66% among 360,000;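 active = activation above a run cutoff, the mean activation of all tested compounds plus 3 SD, cut at about 14% in these data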;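 also: 0% = plate median of compound wells and 100% = 30 µM serotonin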
Target sequence (P35363 whole entry, looked up): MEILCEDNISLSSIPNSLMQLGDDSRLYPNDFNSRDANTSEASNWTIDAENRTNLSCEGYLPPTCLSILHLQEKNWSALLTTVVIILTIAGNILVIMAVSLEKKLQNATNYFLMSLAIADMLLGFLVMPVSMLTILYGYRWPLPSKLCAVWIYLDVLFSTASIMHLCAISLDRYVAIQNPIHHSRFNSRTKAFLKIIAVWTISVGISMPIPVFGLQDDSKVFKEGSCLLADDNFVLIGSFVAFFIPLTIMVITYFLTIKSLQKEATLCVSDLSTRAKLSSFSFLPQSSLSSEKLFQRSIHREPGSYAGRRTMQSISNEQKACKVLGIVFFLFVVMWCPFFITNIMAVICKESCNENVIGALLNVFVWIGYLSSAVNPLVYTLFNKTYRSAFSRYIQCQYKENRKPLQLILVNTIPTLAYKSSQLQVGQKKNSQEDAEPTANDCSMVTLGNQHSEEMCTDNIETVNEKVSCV
TAAR1 antag – human TAAR1 antagonism; CHO RD-HGA16 TAAR1, Fluo-8 calcium fluorescence, antagonist; hit rate 1.5% among 360,000; inhibition, % at 3 µM; Q96RJ0;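 active = inhibition above a per-plate cutoff, the mean inhibition of test compounds on that plate plus 3 SD, cut at about 49% in these data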;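 also: 0% = DMSO plus EC80 beta-PEA response and 100% = DMSO alone without agonist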
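Test system – hTAAR1-expressing CHO RD-HGA16 cells, Gα16-coupled · Reagent – β-PEA at EC80 concentration, post-compound challenge · Compound dosing – 3 µM, single point · Timing – 140 s kinetic read after compound, 140 s after agonist · Detection – Fluo-8 intracellular calcium dye fluorescence, real-time kinetic reads · Control set – DMSO and EC80 PEA controls · Repeats – n of 1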
MC4R ag barr – activates human MC4R beta-arrestin recruitment. activation, % at 8.9 µM. hit rate 0.98% among 360,000. U2OS MC4R beta-arrestin complementation, luminescence; percent of melanotan II response, DMSO zero;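 active = activation above a per-plate cutoff, the mean activation of sample wells on that plate plus 3 SD, cut at about 8% in these data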
TAAR1 ag – human TAAR1 agonism; AID 624467; activation, % at 3 µM; Q96RJ0; hit rate 0.99% among 360,000; CHO RD-HGA16 TAAR1, Fluo-8 calcium fluorescence; vehicle wells 0%, saturating PEA agonist 100%;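 active = activation above the mean activation of all test compounds in the run plus 3 SD, cut at about 38% in these data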
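Assay system: CHO-derived RD-HGA16 cells with stable Gα16 and human TAAR1; timing: 17-24 h seeding, 75 min 37 °C dye, 30 min RT; read-out: % activation from peak over basal fluorescence ratio, DMSO-to-PEA scaled; measured by: kinetic Fluo-8 calcium fluorescence; benchmarks: low control DMSO, high control PEA (EC100); doses: 3 µM single concentration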
Beta2AR agonist – activates human beta-2 adrenergic receptor causing internalization; P07550; Am2.2-beta2AR cells, FAP receptor internalization, flow cytometry; response, % (concentration not given with the values); hit rate 0.43% among 340,000;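 active = response above a set limit, near 3 SD of response in nonfluorescent compounds, cut at about 42% in these data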
* marks the source's active call; other numbers are inactive results; / = no result shown. In the library only some 4.3% were active in any assay of this set; here they are far more common.

SMILES	MC4R antagonist	HTR2A ag	TAAR1 antag	MC4R ag barr	TAAR1 ag	Beta2AR agonist
Cc1ccccc1OCCC(=O)OCC(=O)c1c(N)n(CC(C)C)c(=O)n(C)c1=O	7	10	29	3	9	2
Cn1c(-c2ccccc2)c(C(=O)CCl)c2ccccc21	3	3	-9	12*	-2	32
C[C@@H]1CN([C@@H](C)CO)C(=O)Cc2cc(NS(=O)(=O)c3ccccc3)ccc2O[C@H]1CN(C)Cc1ccncc1	6	0	9	1	12	0
NC(=NCCc1ccc(Cl)cc1)NS(=O)(=O)c1ccccc1	13	-4	-20	-1	3	0
COCCCNc1c2c3c(cccc3[nH]c1=O)C(=O)c1ccccc1-2	-26	9	79*	0	218*	-118
O=C(COC(=O)c1ccc(O)cc1)Nc1ccc(N2CCCCC2)cc1	4	-8	9	0	1	4
COc1ccc(Cl)cc1Cn1c(C)c(C(=O)NCc2cccc([N+](=O)[O-])c2)sc1=O	0	-2	21	0	2	/
Cc1cccc(OCCCC(=O)Nc2ccc(N3CCCCC3)cc2)c1	5	-5	64*	11*	73*	3
COC(=O)c1ccc(CNC(=O)COC(=O)CNS(=O)(=O)c2ccc(C)cc2)cc1	1	7	-8	2	2	/
CS/C(=N\S(=O)(=O)c1cccs1)Nc1ccc(Cl)cc1	2	-8	-19	-2	1	2
Nc1ccc(O)c2c1C(=O)c1ccccc1C2=O	15	-6	0	-3	1	0
COc1cc(/C=N/NC(=O)c2cccnc2)ccc1OC(=O)c1ccco1	-6	-5	-8	-1	6	0
CN(C)c1cc(N/N=C\c2ccccc2)nc(N(C)C)n1	13	-19	-17	8.5*	24	13
Cc1ccccc1S(=O)(=O)Cc1ccc(C(=O)N2CC(C)CC(C)C2)o1 (configuration not stated)	3	-1	-15	0	42*	4
COC(=O)C1CCN(C2CN(Cc3cn(Cc4ccc(C(F)(F)F)cc4)nn3)S(=O)(=O)C2)CC1 (configuration not stated)	/	/	-7	/	6	/
Cc1cccc(CNC(=O)c2cc(S(=O)(=O)N3CCOCC3)cn2C)c1	10	8	-7	-2	1	3
COC(=O)CC#C[C@H](C)[C@@H](NS(=O)(=O)c1ccc(C)cc1)C1CCCCC1	/	/	1	/	4	/
COc1ccc(C(=O)c2ccc(Cl)c([N+](=O)[O-])c2)cc1	-34	-4	3	1	9	48*
O=C(CN(C(=O)CCC(=O)Nc1nccs1)c1ccc(F)cc1)NCc1ccccc1	20	4	-6	-2	0	-1
Cc1ccc(-c2csc(NS(=O)(=O)c3cccc(F)c3)n2)o1	1	3	-22	-1	1	1
Cc1cccc(NC(=O)CSc2nc3ccccc3c3nc(CCc4c(C)n[nH]c4C)nn23)c1	2	4	51*	1	21	25
COc1ccc(C2CC(c3ccc(Cl)cc3Cl)Nc3nc(N)nn32)cc1 (configuration not stated)	14	-1	10	7	6	-10
COC(=O)[C@]12CCCCC=C1N(Cc1cccc3ccccc13)C(=O)[C@H](CC(=O)NCCC(C)C)C2	/	0	62*	/	9	/
COc1ccc(C(=O)NCC(c2ccco2)N2CCc3ccccc3C2)cc1 (configuration not stated)	7	4	6	2	40*	7
COc1cc(NC(=O)c2ccco2)c(C(=O)OCC(=O)c2c[nH]c3ccccc23)cc1OC	-12	3	62*	-1	17	-2
SMILES	MC4R antagonist	HTR2A ag	TAAR1 antag	MC4R ag barr	TAAR1 ag	Beta2AR agonist
Cc1[nH]c2ccccc2c1C(=O)CSc1nc2ccccc2c(=O)n1CCCN1CCOCC1	-1	-5	71*	7	48*	21
CN(Cc1ccc(Cl)cc1Cl)C(=O)c1cccc(S(=O)(=O)NCc2ccccc2)c1	2	4	25	3	2	-9
Cc1c(C(=O)N2CCN(c3ccccn3)CC2)oc2c1C(=O)CC(C)(C)C2	4	1	49	-3	12	-8
CCOC(=O)N/N=C/c1cn(Cc2ccc(Cl)cc2)c2ccccc12	-5	-5	-15	8.8*	2	4
CSCc1c(C(=O)Nc2ccccc2N2CCOCC2)oc2ccccc12	8	-4	-9	6	16	0
NS(=O)(=O)c1ccc(NC(=O)COC(=O)c2cc3ccccc3cc2O)cc1	12	-3	24	0	6	2
CC(=O)Nc1ccc(SCCCC(=O)c2ccccc2)cc1	7	3	2	1	1	0
O=C(CCc1ccccc1)N=C1SC2CS(=O)(=O)CC2N1Cc1ccccc1 (configuration not stated)	9	-5	-21	8.9*	4	3
C#CCN1CC(COc2ccccc2)Oc2cccc(Oc3ccc(OC)cc3)c2S1(=O)=O (configuration not stated)	/	/	12	/	0	/
COc1ccc(-n2c(SCC(=O)Nc3ccccc3)nnc2-c2ccc(NS(=O)(=O)c3ccc(C)cc3)cc2)cc1	11	8	53*	7	9	10
COc1ccc2ccccc2c1/C=N/Nc1ccc(Cl)c(C(=O)O)c1	-9	-1	0	-1	-2	-1
Cc1ccc(NC(=O)c2nc[nH]c2C(=O)NCCCCNC(=O)c2[nH]cnc2C(=O)Nc2ccc(C)cc2)cc1	13	2	60*	-3	18	15
Cn1c(=O)c2cc(NC(=O)NCc3ccccc3)ccc2n1Cc1ccc(Cl)cc1	-13	-5	1	-3	3	/
CCOC(=O)C1CCN(Cc2cnc(Oc3ccc(OC)cc3)s2)CC1	2	22*	-13	-2	4	-2
CC1CCCCC12NC(=O)N(CC(=O)OCC(=O)N(C)C1CCCCC1)C2=O (configuration not stated)	0	5	3	-1	0	0
O=C(O)c1cc(O)ccc1N=Nc1ccccc1	-1	-1	-18	-1	4	-7
CC(/C=N/NC(=O)c1ccncc1)=C\c1ccc(C(C)C)cc1	3	6	49*	4	18	20
CCOC(=O)C1CCCN(C(=O)c2ccc(Cl)cc2)C1 (configuration not stated)	9	5	-14	3	4	8
O=S(=O)(Nc1nc2ccccc2nc1Nc1cccc(S(=O)(=O)N2CCCCC2)c1)c1ccccc1	13	0	33	8.5*	3	20
O=C(c1cc(-c2ccc(Cl)cc2)on1)N1CCc2ccccc2C1	9	-3	3	-1	39*	-1
Cc1cccc(-c2cc(C(=O)Nc3ccncc3)c3ccccc3n2)c1	5	14	-15	12*	-1	6
COc1cccc(-c2nc(-c3ccc(C(=O)O)cc3)no2)c1	2	5	-4	-1	6	-3
Cc1nc2ccccc2c(N)c1C(=O)/C=C/c1ccccc1	9	-6	8	-1	41*	6
C#CCNC(=O)C[C@@H]1C[C@@]2(C(=O)OCC)CCCC=C2N(CCC2=CCCCC2)C1=O	/	-3	-21	/	1	/
